Test results taken from ChEMBL document CHEMBL1144162, “Tetrahydropyridine-4-carboxamides as novel, potent transient receptor potential vanilloid 1 (TRPV1) antagonists” (Bioorg Med Chem, 2008).
In brackets after ≈: the same amount, converted by molar mass.

What was measured:
[1] = target: T1, Transient receptor potential cation channel subfamily V member 1 (Homo sapiens, UniProt Q8NER1); experiment: Antagonist activity at human recombinant TRPV1 expressed in human 1321N1 cells assessed as inhibition of capsaicin-induced calcium influx by FLIPR assay; assay type: functional, cell-based
T1 sequence (Q8NER1 whole entry): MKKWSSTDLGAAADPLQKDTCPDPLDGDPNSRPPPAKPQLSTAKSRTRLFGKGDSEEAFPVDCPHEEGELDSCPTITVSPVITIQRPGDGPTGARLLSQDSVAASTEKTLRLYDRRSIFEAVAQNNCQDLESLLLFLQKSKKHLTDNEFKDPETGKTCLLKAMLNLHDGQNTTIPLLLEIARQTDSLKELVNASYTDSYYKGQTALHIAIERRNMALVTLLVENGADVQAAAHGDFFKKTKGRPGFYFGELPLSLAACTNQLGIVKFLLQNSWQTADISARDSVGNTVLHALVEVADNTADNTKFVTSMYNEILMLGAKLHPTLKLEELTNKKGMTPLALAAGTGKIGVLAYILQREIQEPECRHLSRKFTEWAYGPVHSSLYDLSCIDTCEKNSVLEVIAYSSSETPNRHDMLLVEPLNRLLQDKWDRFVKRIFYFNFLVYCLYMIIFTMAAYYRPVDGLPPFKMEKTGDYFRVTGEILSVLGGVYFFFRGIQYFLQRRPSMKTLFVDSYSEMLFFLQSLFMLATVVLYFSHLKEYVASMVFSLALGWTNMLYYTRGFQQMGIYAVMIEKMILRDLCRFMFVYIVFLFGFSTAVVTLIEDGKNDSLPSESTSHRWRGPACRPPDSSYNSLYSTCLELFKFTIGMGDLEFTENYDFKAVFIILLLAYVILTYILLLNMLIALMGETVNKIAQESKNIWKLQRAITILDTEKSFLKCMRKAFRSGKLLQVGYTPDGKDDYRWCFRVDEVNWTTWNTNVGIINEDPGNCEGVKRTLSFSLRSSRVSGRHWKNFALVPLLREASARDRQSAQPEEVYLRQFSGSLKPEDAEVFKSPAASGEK
Method in brief: (§1)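 Ca2+ influx in 1321N1 cells stably expressing recombinant human or rat TRPV1, grown to confluency, loaded with fluo-4 AM (2 µM in D-PBS) 1–2 h at 23 °C, washed. Compound (11-point half-log range, D-PBS) added at 10 s, capsaicin 3 min later. FLIPR fluorescence read over 240 s; peak increase minus baseline as % of 0.05 µM capsaicin control; four-parameter logistic fit for IC50; mean of ≥2 experiments in triplicate.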

Rattus norvegicus [2] = experiment: Antinociceptive activity against hyperalgesia in po dosed rat Chung neuropathic pain model; assay type: functional
Rattus norvegicus [3] = experiment: Analgesic activity against complete Freund's adjuvant-induced thermal hyperalgesia in po dosed Sprague-Dawley rat assessed as paw withdrawal latency; assay type: functional
Method in brief: (§2)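 Male Sprague–Dawley rats (200–320 g), food withdrawn 16 h before oral dosing. Right hindpaw injected with 150 µL of 50% CFA in saline. Thermal hyperalgesia measured 48 h later as radiant-heat paw withdrawal on a 30 °C glass surface after 30 min habituation. Vehicle: 10% ethanol, 20% polysorbate-80, 70% PEG-400. Single-dose testing used 30 µmol/kg po, n = 6/group, versus vehicle.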

[4] = Ratio of drug level in brain to plasma in po dosed Sprague-Dawley rat; assay type: ADME, organism-based
Method in brief: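 Male Sprague–Dawley rats (200–320 g), group-housed with free food and water, fasted 16 h before oral dosing. Compound given po in 10% ethanol, 20% polysorbate-80 and 70% PEG-400. Drug concentrations in brain and plasma were expressed as a [brain]:[plasma] ratio.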

[5] = target: T1, Transient receptor potential cation channel subfamily V member 1; experiment: Antagonist activity at human recombinant TRPV1 expressed in human 1321N1 cells assessed as inhibition of N-arachidonoyl-dopamine-induced calcium influx by FLIPR assay; assay type: functional, cell-based
Method in brief: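 FLIPR fluo-4 Ca2+ influx in 1321N1 cells stably expressing human TRPV1, with 3 µM NADA as the stimulus. Compound is added before agonist challenge. Peak fluorescence increase over baseline is fit to a four-parameter logistic curve to give IC50.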

[6] = Solubility in PEG-400; assay type: physicochemical
Method in brief: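 Solubility was measured in PEG-400 as an organic vehicle.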

[7] = Apparent permeability across human Caco-2 cell membrane; assay type: ADME, cell-based
Rattus norvegicus [8] = species on record: Rattus norvegicus; experiment: Analgesic activity against monosodium iodoacetate-induced osteoarthritis in rat; assay type: functional
[9] = Aqueous solubility of the compound; assay type: physicochemical; conditions: buffer
Rattus norvegicus [10] = experiment: Analgesic activity against complete Freund's adjuvant-induced mechanical allodynia in po dosed Sprague-Dawley rat; assay type: functional
Rattus norvegicus [11] = species on record: Rattus norvegicus; experiment: Nocifensive activity against capsaicin-induced neuropathic pain in rat; assay type: functional
[12] = target: Transient receptor potential cation channel subfamily V member 1 (Rattus norvegicus, UniProt O35433); experiment: Antagonist activity at rat TRPV1 expressed in human 1321N1 cells assessed as inhibition of capsaicin-induced calcium influx by FLIPR assay; assay type: functional, cell-based; method in brief: as §1
Chain of Transient receptor potential cation channel subfamily V member 1 (Rattus norvegicus, UniProt O35433) (O35433 whole entry): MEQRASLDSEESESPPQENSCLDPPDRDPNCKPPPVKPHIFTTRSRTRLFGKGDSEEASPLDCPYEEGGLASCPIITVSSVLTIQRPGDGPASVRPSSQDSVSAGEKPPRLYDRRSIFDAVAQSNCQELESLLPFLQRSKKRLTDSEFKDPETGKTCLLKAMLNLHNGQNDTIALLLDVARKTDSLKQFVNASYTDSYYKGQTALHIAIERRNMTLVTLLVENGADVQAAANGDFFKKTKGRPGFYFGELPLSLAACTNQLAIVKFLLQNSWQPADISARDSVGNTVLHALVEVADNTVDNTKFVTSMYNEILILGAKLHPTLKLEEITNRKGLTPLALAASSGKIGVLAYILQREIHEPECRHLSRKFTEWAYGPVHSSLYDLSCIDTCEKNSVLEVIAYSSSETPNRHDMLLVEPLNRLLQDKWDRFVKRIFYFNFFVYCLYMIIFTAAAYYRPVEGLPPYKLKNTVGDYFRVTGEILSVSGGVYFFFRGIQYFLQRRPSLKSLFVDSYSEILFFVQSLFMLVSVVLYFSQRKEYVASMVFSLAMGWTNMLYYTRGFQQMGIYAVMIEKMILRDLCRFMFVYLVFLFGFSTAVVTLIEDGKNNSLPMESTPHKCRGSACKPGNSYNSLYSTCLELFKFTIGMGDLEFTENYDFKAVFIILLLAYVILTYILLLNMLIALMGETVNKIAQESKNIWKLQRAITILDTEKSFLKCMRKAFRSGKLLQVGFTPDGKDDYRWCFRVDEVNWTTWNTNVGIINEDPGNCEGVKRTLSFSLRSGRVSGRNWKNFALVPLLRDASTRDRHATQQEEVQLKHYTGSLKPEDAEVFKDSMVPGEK

[13] = Plasma concentration in po dosed Sprague-Dawley rat after 1 hr; assay type: ADME, organism-based
Rattus norvegicus [14] = species on record: Rattus norvegicus; experiment: Analgesic activity against capsaicin-induced secondary mechanical allodynia in rat; assay type: functional
Rattus norvegicus [15] = experiment: Analgesic activity against complete Freund's adjuvant-induced thermal hyperalgesia in Sprague-Dawley rat assessed as paw withdrawal latency at 30 umol/kg, po; assay type: functional; method in brief: as §2
Rattus norvegicus [16] = species on record: Rattus norvegicus; experiment: Analgesic activity against skin incision-induced acute thermal hyperalgesia in Sprague-Dawley rat; assay type: functional
Method in brief: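 Under halothane (2–3%) anesthesia, a left hind paw plantar incision was made aseptically in male Sprague–Dawley rats. Rats recovered 2 h before thermal hyperalgesia testing.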

Rattus norvegicus [17] = species on record: Rattus norvegicus; experiment: Analgesic activity against gamma carrageenan-induced thermal hyperalgesia in Sprague-Dawley rat; assay type: functional
Method in brief: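 Male Sprague–Dawley rats (200–320 g) received 100 µL of 1% carrageenan in saline into the right hindpaw plantar surface. Thermal hyperalgesia was tested 2 h later by radiant heat to the plantar surface in Plexiglass cubicles on a 30 °C glass floor, after 30 min habituation.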

[18] = target: T1, Transient receptor potential cation channel subfamily V member 1; experiment: Antagonist activity at human recombinant TRPV1 expressed in human 1321N1 cells assessed as inhibition of pH 5.5-induced calcium influx by FLIPR assay; assay type: functional, cell-based
Method in brief: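 Fluo-4 FLIPR Ca2+ assay in 1321N1 cells stably expressing human TRPV1, stimulated by low pH (pH 5.5) after compound preincubation. Peak fluorescence rise minus baseline is fit by a four-parameter logistic equation to give IC50.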

[19] = target: Voltage-gated inwardly rectifying potassium channel KCNH2 (Homo sapiens, UniProt Q12809); experiment: Inhibition of human ERG
Chain of Voltage-gated inwardly rectifying potassium channel KCNH2 (Q12809 whole entry): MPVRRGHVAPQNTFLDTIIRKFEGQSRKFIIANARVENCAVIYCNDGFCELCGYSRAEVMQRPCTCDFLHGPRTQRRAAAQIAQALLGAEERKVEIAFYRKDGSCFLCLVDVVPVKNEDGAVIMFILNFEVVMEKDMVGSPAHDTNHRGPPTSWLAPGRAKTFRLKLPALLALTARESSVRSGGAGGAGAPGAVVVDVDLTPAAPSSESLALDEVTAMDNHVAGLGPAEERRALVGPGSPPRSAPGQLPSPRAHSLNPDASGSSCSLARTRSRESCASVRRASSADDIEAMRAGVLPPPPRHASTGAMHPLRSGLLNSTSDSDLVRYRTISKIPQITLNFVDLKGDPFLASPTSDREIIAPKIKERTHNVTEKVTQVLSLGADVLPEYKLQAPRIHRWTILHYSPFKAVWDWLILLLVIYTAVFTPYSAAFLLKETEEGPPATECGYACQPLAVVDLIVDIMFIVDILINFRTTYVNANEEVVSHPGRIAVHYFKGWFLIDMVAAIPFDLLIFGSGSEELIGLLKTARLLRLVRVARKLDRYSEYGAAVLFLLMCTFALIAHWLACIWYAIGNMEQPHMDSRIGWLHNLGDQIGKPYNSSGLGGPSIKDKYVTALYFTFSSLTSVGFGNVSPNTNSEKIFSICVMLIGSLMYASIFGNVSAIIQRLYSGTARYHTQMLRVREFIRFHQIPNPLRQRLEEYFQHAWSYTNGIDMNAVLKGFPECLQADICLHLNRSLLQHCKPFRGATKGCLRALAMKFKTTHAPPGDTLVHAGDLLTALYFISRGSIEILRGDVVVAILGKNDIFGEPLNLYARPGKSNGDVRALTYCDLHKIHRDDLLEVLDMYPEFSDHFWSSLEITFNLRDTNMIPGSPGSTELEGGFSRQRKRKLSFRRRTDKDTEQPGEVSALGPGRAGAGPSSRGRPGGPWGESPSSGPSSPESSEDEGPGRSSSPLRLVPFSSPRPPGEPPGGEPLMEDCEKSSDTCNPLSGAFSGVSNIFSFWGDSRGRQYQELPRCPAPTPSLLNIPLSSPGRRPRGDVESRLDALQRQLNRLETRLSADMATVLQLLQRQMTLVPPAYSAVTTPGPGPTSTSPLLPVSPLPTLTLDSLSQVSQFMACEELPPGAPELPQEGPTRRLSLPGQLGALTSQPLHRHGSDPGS

[20] = Half-life in po dosed Sprague-Dawley rat; assay type: ADME, organism-based; conditions: in vivo
[21] = Oral bioavailability in Sprague-Dawley rat; assay type: ADME, organism-based; conditions: in vivo

Compound | IC50 [1] [nM] | Efficacy (Rattus norvegicus [15]) [%] | other results
CC(C)(C)c1ccc(NC(=O)N2CCN(c3ncccc3Cl)CC2)cc1 | – | – | ED50 (Rattus norvegicus [2]): 8 µmol/kg; ED50 (Rattus norvegicus [3]): 8 µmol/kg; Kp [4]: 5
COc1cccc(NC(=O)c2ccc(-c3ccccc3)cc2)c1 | 147 | – | –
O=C(Nc1ccc(Cl)c(F)c1)C1=CCN(c2ncccc2Cl)CC1 | 78 | – | –
CC(C)(C)c1ccc(NC(=O)C2=CCN(c3ccccc3F)CC2)cc1 | 265 | – | –
O=C(Nc1ccc(S(=O)(=O)C(F)(F)F)cc1)C1=CCN(c2ncccc2F)CC1 | 67 | 51 | concentration at 1 h [13]: 900 ng/mL
O=C(Nc1ccc(S(=O)(=O)C(F)(F)F)cc1)C1=CCN(c2nccs2)CC1 | 95 | 37 | concentration at 1 h [13]: 2100 ng/mL
CC(C)(C)c1ccc(NC(=O)C2=CCN(c3ncccc3C#N)CC2)cc1 | 78 | – | –
O=C(Nc1ccc(Cl)c(Cl)c1)C1=CCN(c2ncccc2Cl)CC1 | 124 | – | –
O=C(Nc1ccc(Cl)cc1C(F)(F)F)C1=CCN(c2ncccc2Cl)CC1 | 2750 | – | –
CC(C)(C)c1ccc(NC(=O)C2CCN(c3ncccc3Cl)CC2)cc1 | 196 | – | –
O=C(Nc1ccc(S(=O)(=O)C(F)(F)F)cc1)C1=CCN(c2ncccn2)CC1 | 44 | 53 | concentration at 1 h [13]: 380 ng/mL
O=C(Nc1ccc(Cl)cc1F)C1=CCN(c2ncccc2Cl)CC1 | 618 | – | –

The remaining compounds from weak to strong by IC50 [1], led by results:

IC50 [1] [nM] | Compound | Efficacy (Rattus norvegicus [15]) [%] | other results
42 | CC(C)(C)c1ccc(NC(=O)c2ccc(-c3ccccn3)cc2)cc1 | – | –
42 | O=C(Nc1ccc(C(F)(F)F)nc1)C1=CCN(c2ncccc2C(F)(F)F)CC1 | 61 | bioavailability [21]: 3%
41 | CC(C)(C#N)c1ccc(NC(=O)C2=CCN(c3ncccc3C(F)(F)F)CC2)cc1 | 25 | –
41 | O=C(Nc1ccc(S(=O)(=O)C(F)(F)F)cc1)C1=CCN(c2ncccc2Cl)CC1 | 63 | concentration at 1 h [13]: 280 ng/mL
35 | Cc1cccnc1N1CC=C(C(=O)Nc2ccc(S(=O)(=O)C(F)(F)F)cc2)CC1 | 53 | concentration at 1 h [13]: 960 ng/mL
33 | O=C(Nc1ccc(Cl)cc1)C1=CCN(c2ncccc2Cl)CC1 | – | Activity [19]: Active; half-life [20]: 1.7 h; bioavailability [21]: 16%
27 | CC(C)(C)c1ccc(NC(=O)C2=CCN(c3ccccn3)CC2)cc1 | – | –
24 | O=C(Nc1ccc(S(=O)(=O)C(F)(F)F)cc1)C1=CCN(c2ncccc2C(F)(F)F)CC1 | 58 | IC50 [5]: 20.2 nM; solubility [6]: > 100 mg/mL; Papp [7]: 28.5 ×10⁻⁶ cm/s; ED50 (Rattus norvegicus [8]): 8 µmol/kg; solubility [9]: 0.033 µg/mL (≈ 6.88e-05 mM); ED50 (Rattus norvegicus [10]): 76 µmol/kg; ED50 (Rattus norvegicus [11]): 10 µmol/kg; IC50 [12]: 17 nM; ED50 (Rattus norvegicus [2]): > 300 µmol/kg; concentration at 1 h [13]: 200 ng/mL; ED50 (Rattus norvegicus [14]): 40 µmol/kg; ED50 (Rattus norvegicus [16]): 20 µmol/kg; ED50 (Rattus norvegicus [17]): 25 µmol/kg; ED50 (Rattus norvegicus [3]): 12 µmol/kg; IC50 [18]: 14 nM; Kp [4]: 1.5
19 | O=C(Nc1ccc(Cl)cc1)C1=CCN(c2ncccc2C(F)(F)F)CC1 | 40 | –
19 | CC(C)(C)c1ccc(NC(=O)C2=CCN(c3ncccc3F)CC2)cc1 | – | –
14 | CC(C)(C)c1ccc(NC(=O)C2=CCN(c3nccs3)CC2)cc1 | – | –
14 | O=C(Nc1cccc2[nH]ncc12)N[C@@H]1CCc2cc(N3CCCCC3)ccc21 | – | ED50 (Rattus norvegicus [8]): 280 µmol/kg; ED50 (Rattus norvegicus [10]): 300 µmol/kg; ED50 (Rattus norvegicus [11]): 10 µmol/kg; IC50 [12]: 30 nM; ED50 (Rattus norvegicus [2]): > 300 µmol/kg; ED50 (Rattus norvegicus [14]): 165 µmol/kg; ED50 (Rattus norvegicus [3]): 12 µmol/kg; Kp [4]: 0.008
10 | CC(C)(C)c1ccc(NC(=O)C2=CCN(c3ncccc3Cl)CC2)cc1 | – | –
10 | CC(C)(C)c1ccc(NC(=O)C2=CCN(c3ncccn3)CC2)cc1 | – | –
8 | O=C(Nc1ccc(C(F)(F)F)cc1)C1=CCN(c2ncccc2C(F)(F)F)CC1 | 35 | –
6 | CC(C)(C)c1ccc(NC(=O)C2=CCN(c3ncccc3C(F)(F)F)CC2)cc1 | – | Activity (Rattus norvegicus [15]): 28%
